In ChEMBL document CHEMBL1795304, “Synthesis, antitumor and antimicrobial activities of 4-(4-chlorophenyl)-3-cyano-2-(β-O-glycosyloxy)-6-(thien-2-yl)-nicotinonitrile” (2011):

Columns and labels:
Assay type in all cases: functional
[1] = system: MCF7; experiment: Cytotoxicity against human MCF7 cells assessed as inhibition of cell viability at 50 ug/mL after 48 hrs by MTT assay; settings: MCF7, 48 h
How it was run: (§1)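 MCF7 cells kept in DMEM with 10% FBS, 2 mM L-glutamine and antibiotics at 37 °C, 5% CO2. Cells plated at 0.5 × 10⁵ per well in serum-free medium and exposed for 48 h to DMSO-dissolved compound (25, 50, 100 µg/mL). MTT then added for 4 h and formazan dissolved in acidified isopropanol. Absorbance read at 570 nm in triplicate, expressed as % viability versus untreated cells.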

[2] = system: MCF7; experiment: Cytotoxicity against human MCF7 cells assessed as inhibition of cell viability at 100 ug/mL after 48 hrs by MTT assay; settings: MCF7, 48 h; how it was run: as §1
[3] = system: Staphylococcus aureus; experiment: Antimicrobial activity against Staphylococcus aureus at 1 ug/mL after 48 hrs by cup plate agar diffusion method; settings: read-out: IZ
How it was run: (§2)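 Cup plate agar diffusion. Compounds dissolved in DMSO at 1 µg/mL. Plates incubated 48 h at 37 °C, then inhibition zone diameter measured in mm. DMSO served as solvent control and ampicillin as reference.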

[4] = system: MCF7; experiment: Cytotoxicity against human MCF7 cells assessed as inhibition of cell viability at 25 ug/mL after 48 hrs by MTT assay; settings: MCF7, 48 h; how it was run: as §1
[5] = system: Bacillus subtilis; experiment: Antimicrobial activity against Bacillus subtilis at 1 ug/mL after 48 hrs by cup plate agar diffusion method; settings: read-out: IZ; how it was run: as §2
[6] = system: Pseudomonas aeruginosa; experiment: Antimicrobial activity against Pseudomonas aeruginosa at 1 ug/mL after 48 hrs by cup plate agar diffusion method; settings: read-out: IZ; how it was run: as §2
[7] = system: Escherichia coli; experiment: Antimicrobial activity against Escherichia coli at 1 ug/mL after 48 hrs by cup plate agar diffusion method; settings: read-out: IZ; how it was run: as §2

CC(=O)OC[C@H]1O[C@@H](Oc2nc(-c3cccs3)cc(-c3ccc(Cl)cc3)c2C#N)[C@H](OC(C)=O)[C@@H](OC(C)=O)[C@@H]1OC(C)=O showed an inhibition at 50 µg/mL [1] of 5%, an inhibition at 100 µg/mL [2] of 10% and a zone of inhibition at 1 µg/mL [3] of 8 mm. For the same molecule, the inhibition at 25 µg/mL [4] was 0%, the zone of inhibition at 1 µg/mL [5] was 11 mm and the zone of inhibition at 1 µg/mL [6] was 13 mm. It also gave a zone of inhibition at 1 µg/mL [7] of 3 mm.

In the case of CC(=O)OC[C@H]1O[C@@H](Oc2nc(-c3cccs3)cc(-c3ccc(Cl)cc3)c2C#N)[C@H](OC(C)=O)[C@@H](OC(C)=O)[C@H]1OC(C)=O, the inhibition at 50 µg/mL [1] was 5%, the inhibition at 100 µg/mL [2] was 20% and the zone of inhibition at 1 µg/mL [3] was 12 mm. The inhibition at 25 µg/mL [4] was 0%, the zone of inhibition at 1 µg/mL [5] was 10 mm and the zone of inhibition at 1 µg/mL [6] was 26 mm. The zone of inhibition at 1 µg/mL [7] was 5 mm.

In the case of N#Cc1c(-c2ccc(Cl)cc2)cc(-c2cccs2)nc1O[C@@H]1O[C@H](CO)[C@@H](O)[C@H](O)[C@H]1O, the inhibition at 50 µg/mL [1] was 0%, the inhibition at 100 µg/mL [2] was 0% and the zone of inhibition at 1 µg/mL [3] was 3 mm. For the same molecule, the inhibition at 25 µg/mL [4] was 0%, the zone of inhibition at 1 µg/mL [5] was 1 mm and the zone of inhibition at 1 µg/mL [6] was 0 mm. The zone of inhibition at 1 µg/mL [7] was 0 mm.

In the case of N#Cc1c(-c2ccc(Cl)cc2)cc(-c2cccs2)nc1O[C@@H]1O[C@H](CO)[C@H](O)[C@H](O)[C@H]1O, the zone of inhibition at 1 µg/mL [3] was 0 mm, the zone of inhibition at 1 µg/mL [5] was 0 mm and the zone of inhibition at 1 µg/mL [6] was 0 mm. It also gave a zone of inhibition at 1 µg/mL [7] of 0 mm.

Molecule CC(=O)OC[C@H]1O[C@@H](Oc2nc(-c3cccs3)cc(-c3ccc(Cl)cc3)c2C#N)[C@H](OC(C)=O)[C@H]1OC(C)=O has an inhibition at 50 µg/mL [1] of 0%, an inhibition at 100 µg/mL [2] of 8% and an inhibition at 25 µg/mL [4] of 0%.

Molecule CC(=O)OC[C@H]1O[C@@H](Oc2nc(-c3cccs3)cc(-c3ccc(Cl)cc3)c2C#N)[C@H](OC(C)=O)[C@@H]1OC(C)=O has an inhibition at 50 µg/mL [1] of 7%, an inhibition at 100 µg/mL [2] of 12% and a zone of inhibition at 1 µg/mL [3] of 9 mm. It also gave an inhibition at 25 µg/mL [4] of 2%, a zone of inhibition at 1 µg/mL [5] of 8 mm and a zone of inhibition at 1 µg/mL [6] of 25 mm. It also gave a zone of inhibition at 1 µg/mL [7] of 3 mm.

With N#Cc1c(-c2ccc(Cl)cc2)cc(-c2cccs2)nc1O[C@@H]1O[C@H](CO)[C@H](O)[C@H]1O the zone of inhibition at 1 µg/mL [3] was 3 mm, the zone of inhibition at 1 µg/mL [5] was 3.5 mm and the zone of inhibition at 1 µg/mL [6] was 9 mm. It also gave a zone of inhibition at 1 µg/mL [7] of 2 mm.

N#Cc1c(-c2ccc(Cl)cc2)cc(-c2cccs2)nc1O[C@@H]1O[C@H](CO)[C@@H](O)[C@H]1O showed an inhibition at 50 µg/mL [1] of 0%, an inhibition at 100 µg/mL [2] of 0% and a zone of inhibition at 1 µg/mL [3] of 10 mm. It also gave an inhibition at 25 µg/mL [4] of 0%, a zone of inhibition at 1 µg/mL [5] of 7 mm and a zone of inhibition at 1 µg/mL [6] of 28 mm. For the same molecule, the zone of inhibition at 1 µg/mL [7] was 6 mm.

In the case of CC(=O)OC[C@H]1O[C@@H](O[C@H]2[C@H](OC(C)=O)[C@@H](OC(C)=O)[C@H](Oc3nc(-c4cccs4)cc(-c4ccc(Cl)cc4)c3C#N)O[C@@H]2COC(C)=O)[C@H](OC(C)=O)[C@@H](OC(C)=O)[C@H]1OC(C)=O, the inhibition at 50 µg/mL [1] was 5%, the inhibition at 100 µg/mL [2] was 10% and the inhibition at 25 µg/mL [4] was 0%.

For N#Cc1c(-c2ccc(Cl)cc2)cc(-c2cccs2)nc1O[C@@H]1O[C@H](CO)[C@@H](O[C@@H]2O[C@H](CO)[C@H](O)[C@H](O)[C@H]2O)[C@H](O)[C@H]1O, the zone of inhibition at 1 µg/mL [3] was 5 mm, the zone of inhibition at 1 µg/mL [5] was 3 mm and the zone of inhibition at 1 µg/mL [6] was 10 mm. It also gave a zone of inhibition at 1 µg/mL [7] of 0 mm.

Molecule CC1(C)S[C@@H]2[C@H](NC(=O)[C@H](N)c3ccccc3)C(=O)N2[C@H]1C(=O)O [AMPICILLIN] has a zone of inhibition at 1 µg/mL [3] of 7 mm, a zone of inhibition at 1 µg/mL [5] of 6 mm and a zone of inhibition at 1 µg/mL [6] of 23 mm. It also gave a zone of inhibition at 1 µg/mL [7] of 2 mm.

With COc1cccc2c1C(=O)c1c(O)c3c(c(O)c1C2=O)C[C@@](O)(C(=O)CO)C[C@@H]3O[C@H]1C[C@H](N)[C@H](O)[C@H](C)O1 [DOXORUBICIN] the inhibition at 50 µg/mL [1] was 15%, the inhibition at 100 µg/mL [2] was 50% and the inhibition at 25 µg/mL [4] was 6%.

In the case of O=c1[nH]cc(F)c(=O)[nH]1 [FLUOROURACIL], the inhibition at 50 µg/mL [1] was 0%, the inhibition at 100 µg/mL [2] was 7% and the inhibition at 25 µg/mL [4] was 0%.
